According to publication PMC11443182 (Science signaling, 2024):
Entries after “also recorded” stand apart in the source; their conditions may differ.

Columns and labels:
[1] = tested on: WT and mutant AT1Rs (p-ERK/t-ERK) in GqKO cells; experiment: ERK phosphorylation Western blot, HEK293 GqKO cells, WT and mutant AT1Rs; format: cell-based, human; conditions: for ERK activation in GqKO cells: HEK293 GqKO cells vs WT cells, AngII 1 μM, TRV023 10 μM, Telm 10 μM
Outline: (§1)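 Receptor constructs (plasmid amounts adjusted to equalise receptor expression by radioligand binding) transfected with lipofectamine 2000 into cells grown in MEM with 10% FBS. […] RIPA lysis with protease/phosphatase inhibitors, 1 h at 4°C. SDS-PAGE/PVDF; phospho-ERK1/2 (1:1000) normalised to total ERK1/2 (1:2000).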

[2] = tested on: WT and mutant AT1Rs (nuclear ERK activity); experiment: Nuclear ERK BRET; format: cell-based, human
[3] = tested on: FLAG-tagged human WT AT1R; format: cell-based; conditions: AngII 1 μM, TRV023 10 μM, 10 min, N=5
Outline: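 Expi293F cells with inducible N-terminal FLAG-human AT1R (~2.5×10^6 density) were induced 30–36 h with doxycycline 4 µg/mL plus 5 mM butyrate, with expression checked by radioligand binding. […] Receptor was solubilized in MNG/CHS buffer with 1 µM losartan and PhosSTOP, purified on M1 anti-FLAG (EDTA/FLAG-peptide elution), TCA-precipitated, then reduced (TCEP) and alkylated (iodoacetamide) in 8 M urea/EPPS pH 8.5.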

WT AT1R [4] = experiment: β-arrestin recruitment BRET assay, WT AT1R; format: cell-based, human; conditions: HEK293 cells; WT AT1R-RLuc8, β-arrestin2-eGFP; 10 min, 37 °C; N=5
[5] = tested on: AT1R C-terminal tail mutants (PROX, MID, DIST, NULL); experiment: β-arrestin recruitment BRET assay, AT1R C-terminal tail mutants; format: cell-based, human; conditions: HEK293 cells, 10 min, 37 °C, N=5
[6] = tested on: AT1R C-terminal tail mutants (PROX, MID, DIST, NULL); experiment: β-arrestin1 endocytosis BRET assay, AT1R mutants; format: cell-based, human; conditions: HEK293 cells; β-arrestin1-RlucII/FYVE; 25 min 37 °C; N=4
Outline: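 HEK293 cells coexpressing WT or mutant AT1R, β-arrestin1-RlucII and endosomal FYVE-eGFP were reseeded next day on poly-L-ornithine plates (~25,000/well). […] Coelenterazine 400a (5 µM final) was added 2 min before reading (410/80 and 515/30 nm). Results are given as fold of untreated BRET; N=4.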

[7] = tested on: AT1R C-terminal tail mutants (PROX, MID, DIST, NULL); experiment: DiscoverX active endocytosis assay; format: cell-based, human; conditions: U2OS cells; β-arrestin2-EA; 3 h 37 °C; chemiluminescence; N=3
Outline: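 U2OS cells stably expressing β-arrestin2-EA and endosome-localized PK were transfected with WT or mutant AT1R, replated next day at 35,000 cells/well, and treated with ligands 3 h at 37 °C two days post-transfection. PathHunter detection reagents were added with 1 h RT incubation, then β-gal complementation chemiluminescence was read. Results are expressed as fold of untreated cells.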

WT AT1R [8] = experiment: Intramolecular FlAsH BRET; format: cell-based, human; conditions: HEK293 cells, AngII 1 μM, TRV023 10 μM, 10 min, N=4
Outline: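 HEK293 cells were Fugene HD-cotransfected with 1.5 µg AT1R and 0.1 µg of each rLuc–β-arrestin2–FlAsH construct. At 48 h cells in HBSS were labeled with 2.5 µM TC-FlAsH (or mock) for 30 min at RT, washed in BAL buffer and plated at 100,000/well. […] Six readings were taken (440–480 / 525–585 nm). Net BRET was calculated after mock-label and vehicle subtraction; N=4.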

[9] = tested on: AT1R C-terminal tail mutants (PROX, MID, DIST, NULL); experiment: Intramolecular FlAsH BRET; format: cell-based, human; conditions: HEK293 cells, 10 min, N=4
WT AT1R (p-ERK/t-ERK) = experiment: ERK phosphorylation Western blot, HEK293 cells, WT AT1R; format: cell-based, human; conditions: AngII 1 μM, TRV023 10 μM, 10 min, N=8-9
Outline: as §1

[10] = tested on: AT1R C-terminal tail mutants (p-ERK/t-ERK); experiment: ERK phosphorylation Western blot, HEK293 cells, AT1R mutants; format: cell-based, human; conditions: 10 min, N=8-9
Outline: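 HEK293 cells in 6-well plates were lipofectamine 2000-transfected with WT or mutant AT1R, with DNA adjusted to matched expression. Medium was refreshed on day 1. […] RIPA lysates with protease/phosphatase inhibitors were run on SDS-PAGE/PVDF and probed for phospho-ERK1/2 (1:1000) versus total ERK1/2 (1:2000) overnight at 4 °C.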

[11] = tested on: AT1R-PROX mutant (nuclear ERK activity); experiment: Nuclear ERK BRET; format: cell-based, human; conditions: HEK293T cells; AngII 1 μM; 5 min; vs WT receptor
Outline: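 WT or mutant AT1R (DNA adjusted for expression) PEI-co-transfected with 50 ng nuclear-localised EKAR biosensor with a NanoLuciferase donor. After 24 h, replated at 50,000/well in starvation MEM with 0.5% FBS, ± PTX 200 ng/mL. […] Read at 37°C, 530/480 nm; net BRET = ligand minus vehicle.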

AT1R WT / GRK2 = experiment: GRK2 recruitment BRET assay, WT AT1R; format: cell-based, human; conditions: GRKΔ4 cells; AngII 1 μM, TRV023 10 μM; 5 min
Outline: (§2)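 GRK2/3/5/6-null HEK293 cells were PEI-transfected with WT or mutant AT1R-Rluc8 (DNA adjusted to match expression) plus 1 µg C-terminally YFP-tagged GRK2. After 24 h they were plated at 50,000/well in 2% FBS starvation MEM. […] Plates were read at 37 °C (530/480 nm), and net BRET was taken as ligand minus vehicle.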

AT1R mutants / GRK2 = experiment: GRK2 recruitment BRET assay, AT1R mutants; format: cell-based, human; conditions: GRKΔ4 cells; AngII 1 μM, TRV023 10 μM; 5 min
Outline: as §2

AT1R mutants / GRK3 = experiment: GRK3 recruitment BRET assay, AT1R mutants; format: cell-based, human; conditions: GRKΔ4 cells; AngII 1 μM, TRV023 10 μM; 5 min
Outline: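 HEK293 cells lacking GRK2/3/5/6 PEI-transfected with WT or mutant AT1R-Rluc8 (DNA adjusted to equalise expression) and 1 µg GRK3-YFP (C-terminal tag). Replated after 24 h at 50,000/well in starvation MEM with 2% FBS. […] Read at 37°C, 530/480 nm; net BRET = ligand minus vehicle.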

AT1R mutants (Gq) = experiment: G protein activation TRUPATH BRET assay; format: cell-based, human; conditions: AngII concentration response; any of the AT1R mutants
[12] = tested on: AT1R mutants (Ca2+ response); experiment: FLIPR Ca2+ assay, AT1R mutants; format: cell-based, human; conditions: HEK293T cells; AngII serial doses, 37 °C; AUC; n=5
Outline: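 HEK293T cells (500,000/well) were transfected 24 h after seeding with WT, or adjusted amounts of PROX or MID AT1R giving equal expression. Next day they were replated at 50,000/well overnight and loaded with Calcium 6 dye 2 h at 37 °C.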

AT1R / β-arrestin = conditions: receptor "pre-phosphorylated"; AngII vs TRV023; cited from earlier work
AT1R / GRKs = conditions: cited from earlier work

pertussis toxin [PTX]
inhibition of AngII-induced ERK activation by PTX ([1]; GqKO cells, PTX pretreatment before AngII, WT and mutant AT1Rs): largely blocked AngII-induced ERK activation | PTX block of AngII-stimulated nuclear ERK ([2]; PTX 200 ng/mL pretreatment, stimulated by AngII, WT and mutant receptors): about 50% | PTX block of TRV023-stimulated nuclear ERK ([2]; PTX 200 ng/mL pretreatment, stimulated by TRV023, WT and mutant receptors): about 50%

angiotensin II (DRVYIHPF; Angiotensin-2; UniProt P01019 25-32, looked up) [AngII]
phosphorylation in DIST region ([3]; DIST region): comparable amounts of phosphorylation in the DIST region | phosphorylation in PROX region ([3]; PROX: Ser326, Ser328, Ser331, Thr332): The magnitude of increase was greatest in the proximal region of the tail; also recorded: the greatest increase in receptor phosphorylation occurred in the PROX region | β-arrestin recruitment (net BRET) (WT AT1R [4]): robust β-arrestin recruitment | β-arrestin recruitment (net BRET), AT1R-DIST ([5]; AT1R-DIST mutant): robust β-arrestin recruitment | reduction of β-arrestin recruitment, MID sites mutated ([5]; AT1R-MID mutant): 50% | reduction of β-arrestin recruitment, PROX sites mutated ([5]; AT1R-PROX mutant): 50% | AT1R internalization: requirement of DIST phosphorylation [6]: largely dispensable | AT1R internalization: requirement of DIST phosphorylation [7]: largely dispensable | AT1R internalization: requirement of PROX and MID phosphorylation [7]: required for AT1R internalization | β-arrestin2 conformation, six FlAsH sensor profile (WT AT1R [8]): distinct β-arrestin conformations | FlAsH4 BRET signal (WT AT1R [8]; Telm 10 μM): significant decrease in BRET compared to the shape profile induced by Telm | β-arrestin2 FlAsH profile, AT1R-DIST [9]: more comparable to that of the WT AT1R | ERK phosphorylation (p-ERK/t-ERK) (WT AT1R (p-ERK/t-ERK)): significant increase in ERK phosphorylation | ERK phosphorylation, AT1R-MID ([10]; AT1R-MID vs WT AT1R): somewhat higher activation of ERK phosphorylation | ERK phosphorylation, all phosphorylation-deficient mutants ([10]; AngII 1 μM, TRV023 10 μM): largely similar to that of the WT AT1R | ERK activation in GqKO cells ([1]; 10 min, N=7-8): substantially lower in GqKO cells compared to WT cells | ERK activation in GqKO cells, PROX mutant ([1]; HEK293 GqKO cells, AT1R-PROX, 10 min, N=7-8): most impairment relative to WT cells; also recorded: more substantially diminished in cells lacking Gq | nuclear ERK activation ([2]; HEK293T cells, AT1R WT and all AT1R mutants, AngII 1 μM, 5 min, net BRET): increase in ERK activation | nuclear ERK response, PROX mutant [11]: significantly impaired ERK response compared to WT receptor | GRK2 recruitment, AT1R WT (AT1R WT / GRK2): robust recruitment | GRK2 recruitment, DIST mutant (AT1R mutants / GRK2): significantly impaired | GRK2 recruitment, MID mutant (AT1R mutants / GRK2): significantly impaired | GRK2 recruitment, PROX mutant (AT1R mutants / GRK2): robust recruitment | GRK3 recruitment, MID mutant (AT1R mutants / GRK3): impaired in response to TRV023, but not AngII | EC50 of G protein activation, AT1R mutants (AT1R mutants (Gq)): No difference in EC50 | EC50 of Ca2+ response [12]: no difference in EC50 | maximal Ca2+ response, AT1R-PROX [12]: reduced maximal Ca^2+ response | allosteric interaction with β-arrestin (AT1R / β-arrestin): somewhat stronger allosteric interaction with β-arrestin than does TRV023 | GRK recruitment (AT1R / GRKs): recruits GRK2/3 and GRK5/6

CCCc1nc2c(C)cc(-c3nc4ccccc4n3C)cc2n1Cc1ccc(-c2ccccc2C(=O)O)cc1 [Telm, telmisartan]
ERK activation in GqKO cells ([1]; 10 min, N=7-8): did not induce ERK activation
